Data set [1] is described as follows: Cytotoxicity against human HeLa Ohio cells assessed as maximal non-cytotoxic concentration after 3 days by XTT assay. The data set is classed as cell-based. Particulars: read-out: MNCC. A general note: Tetrazolium assays rely on reduction of a dye to a coloured formazan, in cell work by metabolically active cells; call rule not given here.
The subject of data set [2] is rhinovirus B14. The data set is described as follows: Antiviral activity against HRV 14 infected in human HeLa Ohio cells assessed as reduction in viral plaque formation at maximum non-cytotoxic concentration after 3 days by neutral red uptake assay. The data set is classed as functional. In short, it runs like this: (§1)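 Plaque reduction on HeLa (Ohio) monolayers, with dosing starting from the maximum non-cytotoxic concentration. Virus was adsorbed 1 h at 33 °C, then cells got plaque overlay with fourfold drug dilutions, 3 days at 33 °C, and neutral red staining. Values are % plaque reduction at that concentration vs mock-treated control.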

Data set [3] deals with rhinovirus A1B. Nature of the data set: Antiviral activity against HRV 1B infected in human HeLa Ohio cells assessed as reduction in viral plaque formation at maximum non-cytotoxic concentration after 3 days by neutral red uptake assay. The data set is classed as functional, Human rhinovirus 1B. In short, it runs like this: as §1
In data set [4] the test system is rhinovirus B14. Nature of the data set: Antiviral activity against HRV 14 infected in human HeLa Ohio cells assessed as reduction in viral plaque formation after 3 days by neutral red uptake assay. The data set is classed as functional, organism-based. In short, it runs like this: (§2)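 HeLa (Ohio) monolayers were infected with enough virus for about 100 plaques per well, adsorbed 1 h at 33 °C, then overlaid with plaque medium with or without fourfold drug dilutions. After 3 days at 33 °C, cells were stained with neutral red (0.2 mg/mL in PBS pH 7.4) and plaques counted. IC50 was read from a plot of % plaque reduction vs log dose against mock-treated control.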

Data set [5] can be described thus: Cytotoxicity against human HeLa Ohio cells after 3 days by XTT assay. The following applies: read-out: TC50. The data set is classed as cell-based.
Data set [6] relates to rhinovirus A1B. Nature of the data set: Antiviral activity against HRV 1B infected in human HeLa Ohio cells assessed as reduction in viral plaque formation after 3 days by neutral red uptake assay. The data set is classed as functional, organism-based, Human rhinovirus 1B. The following applies: Rhinovirus A, 72 h. The method, boiled down:
as §2

Data set [7] in a line: Therapeutic index, ratio of TC50 for human HeLa Ohio cells to IC50 for HRV1B infected in human HeLa Ohio cells. The following applies: read-out: TI. The data set is classed as cell-based.

Molecules are shown by their SMILES.

With `Clc1ccc(C2CCc3cc(Cl)ccc3O2)cc1` (stereo unspecified), the MNTC at 72 h in data set [1] came to 25 µM.

For the compound `Clc1ccc2c(c1)CC(Cc1ccccc1)CO2` (stereo unspecified), the MNTC at 72 h in data set [1] is 25 µM.

`Clc1ccc2c(c1)C/C(=C/c1ccccc1)CO2`: in data set [1], the MNTC at 72 h is 25 µM.

For `C1=C(Cc2ccccc2)COc2ccccc21`, in data set [1], the MNTC at 72 h turned out to be 25 µM.

With `c1ccc(CC2COc3ccccc3C2)cc1` (stereo unspecified), the MNTC at 72 h in data set [1] was found to be 25 µM.

Take `C(=C1/COc2ccccc2C1)/c1ccccc1`: the MNTC at 72 h in data set [1] was found to be 25 µM.

Take `O[C@H]1c2cc(Cl)ccc2OC[C@H]1Cc1ccc(Cl)cc1` (relative stereo): the MNTC at 72 h in data set [1] was determined as 25 µM.

In the case of `O[C@H]1c2ccccc2OC[C@H]1Cc1ccc(Cl)cc1` (relative stereo), the MNTC at 72 h in data set [1] came out at 12.5 µM.

As a reminder, the IC50 is the point on the concentration scale where inhibition reaches its midpoint. As to `O[C@H]1c2ccccc2OC[C@H]1Cc1ccccc1` (relative stereo), the “inhibition (INH)” value with rhinovirus B14 [2] was 15.9%; with rhinovirus A1B [3] it was 50%. For the same compound, the MNTC at 72 h in data set [1] turned out to be 25 µM. Further, the half-inhibitory concentration (IC50) in the data set on rhinovirus B14 [4] (Rhinovirus B, HeLa, 72 h) is above 25 µM; in the data set with rhinovirus A1B [6], 3.49 µM. Also, the CC50 at 72 h in data set [5] was 150 µM. The selectivity ratio in data set [7] was 43.

Regarding `O[C@H]1c2ccccc2OC[C@@H]1Cc1ccccc1` (relative stereo), in data set [1], the MNTC at 72 h turned out to be 25 µM. Besides, in the data set with rhinovirus A1B [3], the “inhibition (INH)” value was 50%. Also, the concentration for half-maximal inhibition (IC50) entry with rhinovirus B14 [4] (hela) is “Not Active”; in the data set on rhinovirus A1B [6], 3.59 µM. Moreover, in data set [5], the CC50 at 72 h is above 200 µM. Further, in data set [7], the selectivity ratio was above 55.7.

The values are drawn from ChEMBL document CHEMBL1151910, “Synthesis and antirhinovirus activity of new 3-benzyl chromene and chroman derivatives” (Bioorg Med Chem, 2009).
